Source: BindingDB's records for doi:10.1016/j.bmcl.2004.04.085 (Merck Sharp & Dohme Research Laboratories, 2004)

Key:
[1] = biological target: T1, Gamma-aminobutyric acid receptor subunit alpha-3/beta-3/gamma-2 (Homo sapiens, UniProt P34903+P18507+P28472); assay: In vitro binding affinity against Gamma-aminobutyric acid A receptor, alpha 3 expressed in L(tk) cells by displacement of [3H]Ro-151788
T1 sequence (P34903 whole entry): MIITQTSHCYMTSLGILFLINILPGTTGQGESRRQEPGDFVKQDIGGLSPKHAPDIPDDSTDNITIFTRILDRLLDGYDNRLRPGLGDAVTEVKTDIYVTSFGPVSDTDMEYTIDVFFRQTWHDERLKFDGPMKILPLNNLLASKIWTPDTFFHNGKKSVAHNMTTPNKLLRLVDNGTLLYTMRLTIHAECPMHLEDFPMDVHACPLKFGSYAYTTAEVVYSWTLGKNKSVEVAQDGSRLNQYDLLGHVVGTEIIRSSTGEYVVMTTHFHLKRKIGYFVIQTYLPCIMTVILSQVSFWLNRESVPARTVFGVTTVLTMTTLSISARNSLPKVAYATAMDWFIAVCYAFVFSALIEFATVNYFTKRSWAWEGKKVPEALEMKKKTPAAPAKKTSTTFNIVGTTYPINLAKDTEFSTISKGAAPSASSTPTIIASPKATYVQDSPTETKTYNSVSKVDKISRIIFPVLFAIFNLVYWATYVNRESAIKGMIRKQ
T1 sequence (P18507 whole entry): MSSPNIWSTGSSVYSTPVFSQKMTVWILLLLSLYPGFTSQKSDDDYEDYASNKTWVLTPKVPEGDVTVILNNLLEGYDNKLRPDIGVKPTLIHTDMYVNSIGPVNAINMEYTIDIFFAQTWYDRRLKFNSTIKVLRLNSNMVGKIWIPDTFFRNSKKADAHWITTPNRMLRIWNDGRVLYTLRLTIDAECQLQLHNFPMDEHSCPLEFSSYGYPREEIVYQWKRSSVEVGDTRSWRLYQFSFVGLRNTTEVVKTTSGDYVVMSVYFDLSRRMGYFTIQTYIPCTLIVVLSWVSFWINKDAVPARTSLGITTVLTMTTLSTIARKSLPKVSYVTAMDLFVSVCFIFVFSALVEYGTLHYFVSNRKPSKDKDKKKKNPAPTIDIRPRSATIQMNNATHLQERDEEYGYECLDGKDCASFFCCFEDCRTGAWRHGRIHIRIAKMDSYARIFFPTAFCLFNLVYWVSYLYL
T1 sequence (P28472 whole entry): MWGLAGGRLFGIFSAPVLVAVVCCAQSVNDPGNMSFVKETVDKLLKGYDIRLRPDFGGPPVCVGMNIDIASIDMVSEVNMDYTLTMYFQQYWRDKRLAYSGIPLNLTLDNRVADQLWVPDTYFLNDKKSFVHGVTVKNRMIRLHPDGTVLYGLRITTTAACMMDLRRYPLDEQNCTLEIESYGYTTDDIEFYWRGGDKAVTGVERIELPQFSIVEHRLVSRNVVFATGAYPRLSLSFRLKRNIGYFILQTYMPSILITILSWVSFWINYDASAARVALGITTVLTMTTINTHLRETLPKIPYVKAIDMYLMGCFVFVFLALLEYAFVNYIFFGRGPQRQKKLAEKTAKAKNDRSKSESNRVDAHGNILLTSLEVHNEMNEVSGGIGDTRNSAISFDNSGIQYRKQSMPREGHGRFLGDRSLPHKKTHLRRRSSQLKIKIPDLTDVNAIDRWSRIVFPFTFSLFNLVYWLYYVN
Procedure, shortened: (§1)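 Binding to cloned human α1β3γ2, α2β3γ2 or α3β3γ2 receptors stably expressed in L(tk-) cells, measured as displacement of [3H]Ro15-1788; means ± SEM, n = 3-7.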

[2] = biological target: T2, Gamma-aminobutyric acid receptor subunit alpha-1/beta-3/gamma-2 (Homo sapiens, UniProt P14867+P18507+P28472); assay: In vitro binding affinity against gamma-aminobutyric acid A receptor, alpha 1 expressed in L(tk) cells by displacement of [3H]Ro-151788; procedure, shortened: as §1
T2 sequence (P14867 whole entry): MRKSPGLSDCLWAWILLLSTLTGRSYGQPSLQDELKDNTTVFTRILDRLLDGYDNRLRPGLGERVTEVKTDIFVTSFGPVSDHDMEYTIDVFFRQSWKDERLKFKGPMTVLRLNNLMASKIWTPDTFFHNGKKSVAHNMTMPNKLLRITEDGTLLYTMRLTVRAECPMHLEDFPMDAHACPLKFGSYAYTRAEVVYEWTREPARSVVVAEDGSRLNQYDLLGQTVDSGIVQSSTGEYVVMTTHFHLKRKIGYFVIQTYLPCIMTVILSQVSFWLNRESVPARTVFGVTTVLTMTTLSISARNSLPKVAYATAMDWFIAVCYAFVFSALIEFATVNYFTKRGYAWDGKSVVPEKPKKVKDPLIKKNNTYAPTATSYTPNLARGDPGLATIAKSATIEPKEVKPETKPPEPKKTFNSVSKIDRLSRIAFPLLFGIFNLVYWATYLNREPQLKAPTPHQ
T2 sequence (P18507 whole entry): T1 sequence (P18507 whole entry)
T2 sequence (P28472 whole entry): T1 sequence (P28472 whole entry)

[3] = biological target: T1, Gamma-aminobutyric acid receptor subunit alpha-3/beta-3/gamma-2; assay: In vitro displacement of [3H]Ro-151788 from human GABA-A receptor alpha-3-beta-3-gamma-2 subunits expressed in L(tk-) cells; procedure, shortened: as §1

Structure (SMILES) | Ki [1] | Ki [2] | Ki [3]
O=c1c2c([nH]n1-c1ccc(Cl)cc1)C1CCCC1N=C2 (stereo not drawn) [2-(4-Chloro-phenyl)-2,5a,6,7,8,8a-hexahydro-5H-cyclopenta[b]pyrazolo[3,4-d]pyridin-3-one] | 1.1 nM | – | –
O=c1c2c([nH]n1-c1ccc(Cl)cc1)C1CCCCCC1N=C2 (stereo not drawn) [2-(4-Chloro-phenyl)-2,5a,6,7,8,9,10,10a-octahydro-5H-1,2,5-triaza-cyclohepta[e]inden-3-one] | – | 1.1 nM | –
O=c1c2c([nH]n1-c1ccc(Cl)cc1)C1CN(CC3CC3)CCC1N=C2 (stereo not drawn) [2-(4-Chloro-phenyl)-8-cyclopropylmethyl-2,5,5a,6,7,8,9,9a-octahydro-pyrazolo[4,3-c][1,6]naphthyridin-3-one] | 7.5 nM | – | –

Further lines, results first:

Ki [1] | Ki [2] | Ki [3] | Structure (SMILES)
– | 1.1 nM | 2.2 nM | O=c1c2cnc3c(c2[nH]n1-c1ccc(OC2CC2)cc1)CCCC3 [2-(4-Cyclopropoxy-phenyl)-2,5,6,7,8,9-hexahydro-pyrazolo[4,3-c]quinolin-3-one]
2.3 nM | 1 nM | – | O=c1c2cnc3c(c2[nH]n1-c1ccc(OC(F)F)cc1)CCCC3 [2-(4-Difluoromethoxy-phenyl)-2,5,6,7,8,9-hexahydro-pyrazolo[4,3-c]quinolin-3-one]
– | 7.3 nM | – | O=c1c2cnc3c(c2[nH]n1-c1ccc(OC(F)(F)F)cc1)CCCC3 [2-(4-Trifluoromethoxy-phenyl)-2,5,6,7,8,9-hexahydro-pyrazolo[4,3-c]quinolin-3-one]
